Rows were chosen to be rich in hits. Some 1.9% of all compounds tested hit in one or more screens of this group.
CR mimetic SO – yeast age-related superoxide inhibition as caloric restriction mimetic | S. cerevisiae aged cells, superoxide DHE fluorescence; hits give low values | superoxide response (% of plate mean), % at 10 µM | actives 0.18% (n = 330,000) | AID 2690;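 active = superoxide response under a set limit, about three screen SD below normal, cut at about 65% in these data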;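 also: yeast aged for seven days with compound at 30 °C before DHE staining; 100% = average MFI of all compound-treated wells on the plate with controls excluded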
UCH37 inh – human UCH37 deubiquitinating enzyme inhibition. purified proteasome/UCH37, Ub-AMC cleavage fluorescence. actives 0.33% (n = 330,000). inhibition, % (test concentration not listed);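 active = mean inhibition over replicate wells above about 20%, limit read from the data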;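 also: 0% = compound-free wells with enzyme and 100% = wells lacking proteasome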
Target sequence (Q9Y5K5 whole entry, looked up): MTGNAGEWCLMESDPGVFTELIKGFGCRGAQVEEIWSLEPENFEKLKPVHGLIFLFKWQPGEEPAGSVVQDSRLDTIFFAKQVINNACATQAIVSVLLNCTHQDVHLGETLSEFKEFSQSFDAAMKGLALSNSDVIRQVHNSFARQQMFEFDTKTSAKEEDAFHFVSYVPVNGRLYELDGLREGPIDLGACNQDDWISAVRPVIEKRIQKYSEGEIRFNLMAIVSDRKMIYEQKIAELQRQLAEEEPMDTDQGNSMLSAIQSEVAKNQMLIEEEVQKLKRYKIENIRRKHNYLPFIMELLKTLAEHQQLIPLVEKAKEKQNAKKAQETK
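Test system – human UCH37 enzyme supplied as purified proteasome complex · Incubation – 30 min preincubation with enzyme, 25 min cleavage at room temperature · Detection – AMC fluorescence from Ub-AMC cleavage, excitation 355 nm, emission 460 nm · Benchmarks – no-proteasome wells (full inhibition) and compound-free wells (no inhibition)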
NR1D1 modulator – Rev-erb alpha (human) modulation; P20393; Rev-erbα–FITC-DNA binding, fluorescence polarization, 90 min; activity, % at 10 µM; actives 0.79% (n = 370,000); AID 1259318;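 active = activity above about 14%, limit read from the data; passing the limit was not always enough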;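 also: 0% = DMSO wells with 35 nM protein and 100% = DMSO wells with 750 nM protein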
beta cell repl – inducers of beta-cell replication in MIN6 cells; actives 0.29% (n = 330,000); proliferation, % at 10 µM; MIN6 cells proliferation, ATPlite luminescence, 48 h; cells starved in 0.2% serum; 100% = growth in 10% serum; AID 2380;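 active = compounds whose signal lies at least 3.5 SD above the mean of all wells on their plate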;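 also: 0% = DMSO-treated cells in low-serum medium and 100% = 10% serum control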
Rce1 inhib – yeast Ras-converting enzyme inhibition. Q03530. yeast membranes, quenched prenylated peptide cleavage fluorescence. calls only. actives 0.27% (n = 290,000). AID 2563;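 active = fall in fluorescence gain of 50% or more versus controls, with final raw signal at or below 3038400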;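 also: plate controls were neutral control wells for no effect and wells lacking membranes for full effect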
PG9 Ab binder – binds the HIV-1 gp120 antibody PG9 | actives 0.43% (n = 360,000) | inhibition, % at 6.7 µM | TR-FRET gp120-PG9 antibody binding | AID 624416; in the data active = inhibition above about 8.5%
PG9 binder conf – PG9 antibody binding, confirmed. AID 651571. TR-FRET PG9 antibody binding, biochemical. shares compounds with PG9 Ab binder. inhibition, % at 6.7 µM. actives 90% (n = 1,500); in the data active = inhibition above about 9%
PGV04 Ab binding – counter-screen for PG9 binders: binding control antibody PGV04; actives 95% (n = 1,500); TR-FRET PGV04 antibody-gp120 binding, biochemical; shares compounds with PG9 Ab binder; inhibition, % at 6.7 µM; in the data active = inhibition above about 9.5%
PG9 binder DR – small molecules binding HIV-1 gp120 antibody PG9 | IC50, µM | 95 tested, under 10 active | TR-FRET PG9 antibody-gp120 binding inhibition | shares compounds with PG9 Ab binder; in the data active = IC50 below about 10 µM
PGV04 binding DR – binds control antibody PGV04 in PG9 counter-screen; IC50, µM; actives 20% (n = 95); TR-FRET binding to control antibody PGV04; shares compounds with PG9 Ab binder
PG126 binding DR – binds control antibody PG126 in PG9 counter-screen. AID 651939. shares compounds with PG9 Ab binder. IC50, µM. actives 20% (n = 95). TR-FRET binding to antibody PG126, counterscreen
* hit, by the source's call; i = inactive; · = not tested or not shown. Rule as the data show it, unless noted: active = IC50 below about 9 µM; inactive = the rest.

SMILES	CR mimetic SO	UCH37 inh	NR1D1 modulator	beta cell repl	Rce1 inhib	PG9 Ab binder	PG9 binder conf	PGV04 Ab binding	others
O=[N+]([O-])c1ccc(Cl)c(S(=O)(=O)N=C(c2ccccc2)N2CCOCC2)c1	·	3	·	·	·	·	·	·
CSc1ncccc1C(=O)OCC(=O)Nc1ccc(Cl)cn1	84	3	-3	-2	·	17*	9.9*	15*
CN(C)c1ccc(C=NNC(=O)CNC(=O)/C=C/c2ccccc2)cc1	·	-25	·	·	·	·	·	·
CCOC(=O)c1c(C)[nH]sc1=S	·	8	5	0	i	17*	9.3*	8	PG9 binder DR=>67;PGV04 binding DR=i;PG126 binding DR=i
CCOc1cc(C(=O)NN=Cc2ccsc2)cc(OCC)c1OCC	·	-2	·	·	·	·	·	·
N#Cc1c(SCC(=O)O)nc(-c2ccccc2)c2c1CCCC2	120	3	-7	0	i	13*	19*	24*
CC(=O)c1ccc(NC(=O)c2ccc(-n3cnnn3)cc2)cc1	·	-11	5	0	·	17*	33*	46*
CC1=NNC(=O)C1CCC(=O)NN=Cc1ccco1 (centres undefined)	·	4	·	·	·	·	·	·
Cc1cc(C)nc(N=C(N)Nc2ccccc2-c2ccccc2)n1	·	4	·	·	·	·	·	·
S=c1[nH]nc(C2CCCCC2)n1N=Cc1ccc(Br)s1	·	0	·	·	·	·	·	·
CCc1cc2c(SCC(=O)NC(=O)c3cccn3C)ncnc2s1	121	-1	4	1	i	21*	18*	34*
O=C(NN=Cc1c[nH]c2ccc(Br)cc12)c1ccn(Cc2ccc(Cl)cc2)n1	·	0	·	·	·	·	·	·
Cc1c(NC(=O)c2ncn[nH]2)cccc1-c1nc2ccccc2s1	106	1	10	-4	i	27*	33*	51*
CCC1(C)Cc2ccccc2-c2nc(SC)[nH]c(=O)c21 (centres undefined)	88	-6	1	-4	i	13*	9.4*	9	PG9 binder DR=>67;PGV04 binding DR=>67;PG126 binding DR=>67
O=c1cc(O)c2c(=O)n(Cc3ccccc3)c3ccccc3c2o1	70	-31	5	-2	i	2	·	·
COc1ccc(C=NNC(=O)c2cccnc2)cc1	·	6	·	·	·	·	·	·
COc1ccc2c(c1)c(C(=O)NN=Cc1ccc(O)c(O)c1)c(C)n2C	·	6	·	·	·	·	·	·
CCOC(=O)N1CCN(C(=O)CCCCCn2c(=S)[nH]c3cc4c(cc3c2=O)OCO4)CC1	98	5	1	2	i	8.7*	3	16*
CCc1cc2c(SCC(=O)Nc3cc(C)on3)ncnc2s1	95	2	12	-2	i	22*	32*	48*
COc1cccc(-c2noc(-c3ccc4c(c3)OCO4)n2)c1	98	0	0	-4	i	0	·	·
COc1ccc2c(C)cc(SCC(=O)Nc3nsc(-c4ccc(C)cc4)n3)nc2c1	90	1	5	-4	i	0	·	·
C#CCOCCOCCOCCNc1nc(N2CCN(C(=O)C(Cc3ccc(O)cc3)n3cc(C(N)CC(C)C)nn3)CC2)nc(N2CCN(C(=O)C(Cc3cc4ccccc4[nH]3)n3cc(C(N)Cc4ccc(O)cc4)nn3)CC2)n1 (centres undefined)	93	3	·	-3	i	·	·	·
O=C(Nc1c(Br)cc2c(c1Br)Cc1ccccc1-2)C(Cl)Cl	·	·	14	·	·	28*	25*	38*
C[C@@H]1CCC[C@]2(O[C@H](CCO)C[C@H](O)[C@H]2O)O1	88	-2	-4	2	i	13*	-3	-2
CCn1c(SCC(=O)NN=Cc2ccc(C)o2)nnc1-c1ccc(C)cc1	·	1	·	·	·	·	·	·
SMILES	CR mimetic SO	UCH37 inh	NR1D1 modulator	beta cell repl	Rce1 inhib	PG9 Ab binder	PG9 binder conf	PGV04 Ab binding	others
COc1cc2ccccc2cc1C(=O)NN=Cc1ccc2c(c1)OCO2	·	-31	·	·	·	·	·	·
O=C1NC(c2ccc3ccccc3c2)Nc2ccccc21 (centres undefined)	·	·	12	·	·	0	·	·
Cc1[nH]c2ccccc2c1C1=CC(=O)C=CC1=O	·	1	17	·	·	10*	20*	25*
C=CCn1c(SCC(=O)Nc2ccc(-c3nc4ccc(C)cc4s3)cc2)nnc1-c1ccccc1	90	-290	20	·	i	9.6*	13*	27*
COc1cc(C=NNC(=O)c2cc(C3CC3)[nH]n2)cc(OC)c1OC	·	5	·	·	·	·	·	·
Cc1ccc(C2/C(=C(\O)c3ccc4c(c3)OCCO4)C(=O)C(=O)N2CC2CCCO2)cc1 (centres undefined)	78	10	8	5	i	9.7*	20*	22*
S=c1[nH]ccc2ccccc12	·	·	-5	·	·	11*	4	11*
CC(C)=CC(=O)Nc1nnc(-c2ccccc2)s1	94	3	6	-3	·	-2	·	·
COC(=O)c1ccccc1NC(=O)COc1ccc2c(c1)OCO2	108	0	11	2	i	9.2*	6	7
O=C(COc1cccc2cccnc12)NN=C1SCC(=O)N1Cc1ccccc1	·	4	·	·	·	·	·	·
COC(=O)c1cc2ccsc2n1CC(=O)Nc1cc(C)cc(C)c1	103	2	16	-2	i	33*	38*	48*
COc1ccc2nc(NC(=O)CSc3nc4cccnc4n3C)sc2c1	103	-1	7	0	i	26*	29*	42*

Screening results from PubChem BioAssay.
